Measurements reported in the RNAGym collection of RNA variant scans (doi:10.1126/science.aae0568).
Fewer inactive variants are shown than the library holds.

B1: tRNA (parent)
chain: GUUCCGUUGGCGUAAUGGUAACGCGUCUCCCUCCUAAGGAGAAGACUGCGGGUUCGAGUCCCGUACGGAACG

Variants of: B1
Assay: yeast fitness relative to wild type (ratio to wild type); higher = fitter; tRNA-Arg(CCU), competitive growth, 37 C, YPD
In short: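 The tRNA-Arg(CCU) gene variants were made by chemical synthesis with a 3% per-site mutation rate at 69 sites and inserted at the native genomic locus of Saccharomyces cerevisiae. After pooling, the strains were competed in YPD at 37°C for 24 hours in six parallel replicates. Gene amplicons from the start population and each end population were read by 100-nucleotide paired-end sequencing, and Darwinian fitness relative to wild type was taken from genotype frequency changes. Genotypes needed ≥ 100 starting reads, and estimates < 0.5 were set to 0.5.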

Variant	yeast fitness
C4G G9C C22A C62A C66G	≤ 0.5
C4G G9C C22A G67A	≤ 0.5
C4G G9C C22A G68U	≤ 0.5
C4G G9C C33G	0.674
C4G G9C C33G C61U A70G	≤ 0.5
C4G G9C C33G C66U	0.72
C4G G9C G10A C24U	≤ 0.5
C4G G9C G38C G68A	≤ 0.5
C4G G9C G41A C55U U59A	≤ 0.5
C4G G9C G41A C55U U59A A70U	0.545
C4G G9C G41A C61U	≤ 0.5
C4G G9C U35C G41A C55U U59A A70U	≤ 0.5
C4G G10A A21G	0.547
C4G G10A A42C U54G	≤ 0.5
C4G G10A A69U	0.625
C4G G10A C22G C55A	0.555
C4G G10A C27G A45U C49G C55A	0.617
C4G G10A C29U C46G	≤ 0.5
C4G G10A C30G A43G	0.659
C4G G10A G41C	≤ 0.5
C4G G10A G41C C62G	0.572

Variant	yeast fitness
C4G G10C C11G A37U A43G	≤ 0.5
C4G G10C C11G A37U A43G A69G	≤ 0.5
C4G G10C C24U C34U A36U C46A	≤ 0.5
C4G G10C C46A G68C	≤ 0.5
C4G G10C C46G	0.632
C4G G10C G12C A21C G48C	≤ 0.5
C4G G10C G12C A21C G48C A57G	0.527
C4G G10C U26C C27G A37G G39A	≤ 0.5
C4G G10U A14U C24U C33U G52A C66U	≤ 0.5
C4G G10U A20U C34G A37G C66U	≤ 0.5
C4G G12A	0.781
C4G G12A A43U A45C G67C	≤ 0.5
C4G G12A C24U	≤ 0.5
C4G G12A C30U G63A G68C	0.574
C4G G12A C49U C60A C61A	≤ 0.5
C4G G12A C66G	0.503
C4G G12A G68U	≤ 0.5
C4G G12A U19C C29G A57G C61A A65C C66U	0.634
C4G G12A U26A	≤ 0.5
C4G G12C A40G	≤ 0.5
C4G G12U A14C C49U A65U	≤ 0.5

Variant	yeast fitness
C4G G17A	0.724
C4G G17A A20C C61U	≤ 0.5
C4G G17A A36G C46U	≤ 0.5
C4G G17A A43G	≤ 0.5
C4G G17A A57G	≤ 0.5
C4G G17A A70G	0.567
C4G G17A C29U C66U	≤ 0.5
C4G G17A C30U	≤ 0.5
C4G G17A C66U	0.596
C4G G17A G51A C66U	≤ 0.5
C4G G17A G52A	≤ 0.5
C4G G17A U26C A40G A70C	0.793
C4G G17A U28A C31G A57G C62U	≤ 0.5
C4G G17C A37U G58A C61A	≤ 0.5
C4G G17C C22G	≤ 0.5
C4G G17C C33G	≤ 0.5
C4G G17U G23A C55A C61A	≤ 0.5
C4G G18A C30U	0.57
C4G G18A C30U C60G	0.515
C4G G18C	0.599
C4G G18C A57U	≤ 0.5

Variant	yeast fitness
C4G G18C A65U	≤ 0.5
C4G G18C A70C	0.508
C4G G18C C30A	≤ 0.5
C4G G18C C33G G41A	≤ 0.5
C4G G18C C33G G41A C55G	≤ 0.5
C4G G18C C46G	≤ 0.5
C4G G18C C62G	≤ 0.5
C4G G18C G51A	≤ 0.5
C4G G18C G63A	≤ 0.5
C4G G18C G68C	0.636
C4G G18C U64A	≤ 0.5
C4G G23A A36G G68U	≤ 0.5
C4G G23A C24A C31A A36G	≤ 0.5
C4G G23A C29G A37C	0.651
C4G G23A C29G A37C C60G	0.808
C4G G23A C29G A37C C61G	≤ 0.5
C4G G23C A45U	≤ 0.5
C4G G23C C29U	0.501
C4G G23C C60G	≤ 0.5
C4G G23C C61U	≤ 0.5
C4G G23C G52A U54C	≤ 0.5
